Calls of active or inactive are those of the source. No cut-off for these calls is given here.
Assays:
[1] = target: T1, Estrogen receptor (Rattus norvegicus) (UniProt P06211+Q62986); assay: Relative binding against estrogen receptor of rat uterine cytosol by [2-4-3H] estradiol.; format: protein assay
Summary of the method: (§1)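 Uterine cytosol (1 uterine equiv/mL) from immature rats primed s.c. with 1 μg E₂ for 3 days, incubated 18 h at 4 °C with [³H]E₂ (5 × 10⁻⁹ M) and test compound (10⁻⁴–10⁻⁹ M) in triplicate. Medium was Tris-HCl/EDTA/azide buffer, pH 7.4, with 7% DMF. Free ligand removed with charcoal-dextran for 20 min before scintillation counting. Results expressed relative to E₂ = 100, mean ± SD of ≥3 determinations.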

Rattus norvegicus [2] = assay: Estrogenicity in rats following 3 x 0.1 mg s.c. over 72h.; format: functional
Summary of the method: (§2)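 Immature Sprague-Dawley female rats, 21–23 days old, seven to nine per group, injected s.c. on 3 consecutive days with test compound suspended in 0.2 mL propylene glycol–saline (1:1 v/v). Vehicle-only controls. Autopsy 24 h after the final dose, uterine wet weight recorded. Agonist activity computed as (C₀ − V)(100)/(E − V), with E the E₂-alone mean.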

Rattus norvegicus [3] = assay: Inhibition of E2 effects in rats by 0.1 mg s.c.; format: functional
Summary of the method: (§3)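 Immature female Sprague-Dawley rats (21–23 days), groups of seven to nine, given test compound suspended in 0.2 mL propylene glycol–saline (1:1 v/v) s.c. daily for 3 consecutive days, plus 1 μg E₂ per animal at a separate site. Controls got E₂ plus vehicle. Uterine wet weight taken at autopsy 24 h after the last injection. Inhibition computed as (E − C₁)(100)/(E − V).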

Rattus norvegicus [4] = assay: Anti-uterotrophic effects in rats following 3 x 0.1 mg s.c. over 72h.; format: functional; summary of the method: as §3
Rattus norvegicus [5] = assay: Uterotrophic effects in rats following 3 x 0.1 mg s.c. over 72h.; format: functional, Uterus; summary of the method: as §2
Rattus norvegicus [6] = assay: Inhibition of E2 effects in rats by 1 mg s.c.; format: functional; summary of the method: as §3
Rattus norvegicus [7] = assay: Estrogenicity in rats following 3 x 1 mg s.c. over 72h.; format: functional; summary of the method: as §2
Rattus norvegicus [8] = assay: Uterotrophic effects in rats following 3 x 1 mg s.c. over 72h.; format: functional, Uterus; summary of the method: as §2
Rattus norvegicus [9] = assay: Anti-uterotrophic effects in rats following 3 x 1 mg s.c. over 72h.; format: functional; summary of the method: as §3
[10] = target: T1, Estrogen receptor (Rattus norvegicus); assay: Relative binding affinity against estrogen receptor of rat uterine cytosol by [2-4-3H] estradiol; No detectable affinity at 100 uM.; summary of the method: as §1

| SMILES | RBA [1] [%] | Estrogenic effect (Rattus norvegicus [2]) [%] | Inhibition (Rattus norvegicus [3]) [%] | Uterine weight (Rattus norvegicus [4]) [mg] | Uterine weight (Rattus norvegicus [5]) [mg] | Inhibition (Rattus norvegicus [6]) [%] | Estrogenic effect (Rattus norvegicus [7]) [%] | Uterine weight (Rattus norvegicus [8]) [mg] | Uterine weight (Rattus norvegicus [9]) [mg] | RBA [10] |
| --- | --- | --- | --- | --- | --- | --- | --- | --- | --- | --- |
| C/C(=C(\C(=O)c1ccc(O)cc1)c1ccccc1)c1ccccc1 | 0.54 | 0 | 14 | 47.3 | 19.8 | – | – | – | – | – |
| c1ccc(-c2coc(-c3ccccc3)c2-c2ccc(OCCN3CCCC3)cc2)cc1 | 0.84 | 31 | 0 | 53.9 | 26.4 | – | – | – | – | – |
| Oc1ccc(-c2c(-c3ccccc3)oc3cc(O)ccc23)cc1 | 1.6 | – | – | – | – | 0 | 0 | 14.6 | 46.5 | – |
| Oc1ccc(-c2coc(-c3ccccc3)c2-c2ccccc2)cc1 | 3 | 100 | 0 | 57.6 | 48.9 | – | – | – | – | – |
| O=C(c1ccc(O)cc1)c1c(-c2ccccc2)oc2cc(O)ccc12 | 2.1 | – | – | – | – | 37 | 25 | 22.4 | 38 | – |
| O=C(c1ccc(OCCN2CCCC2)cc1)c1c(-c2ccccc2)oc2ccccc12 | 0.01 | – | – | – | – | 0 | 0 | 16.7 | 56.1 | – |
| O=C(/C(=C\c1ccccc1)c1ccccc1)c1ccc(O)cc1 | 0.06 | 33 | 0 | 70.4 | 22.2 | – | – | – | – | – |
| O=C(c1ccccc1)c1c(-c2ccc(O)cc2)oc2ccccc12 | 0.12 | – | – | – | – | 0 | 0 | 13.7 | 47.4 | – |
| O=C(c1ccc(O)cc1)c1c(-c2ccc(O)cc2)oc2ccccc12 | 1.7 | – | – | – | – | 0 | 0 | 13.1 | 59.3 | – |
| Cl.O=C(c1ccccc1)c1c(-c2ccc(OCCN3CCCC3)cc2)oc2ccccc12 | 0.3 | – | – | – | – | 58 | 38 | 27.7 | 29.6 | – |
| O=C(c1ccc(O)cc1)c1c(-c2ccccc2)oc2ccccc12 | 5.3 | – | – | – | – | 0 | 10 | 16.3 | 50.7 | – |
| COc1ccc2c(-c3ccc(OCCN4CCCC4)cc3)c(-c3ccccc3)oc2c1 | 0.01 | – | – | – | – | 0 | 57 | 35.4 | 61.4 | – |
| O=C(c1ccc(O)cc1)c1oc2cc(O)ccc2c1-c1ccc(O)cc1 | 2.7 | – | – | – | – | 23 | 31 | 26.3 | 48.3 | – |
| c1ccc(-c2occ(-c3ccc(OCCN4CCCC4)cc3)c2-c2ccccc2)cc1 | – | 61 | 0 | 52.1 | 35.6 | – | – | – | – | inactive |
| C/C(=C(\C(=O)c1ccc(OCCN2CCCC2)cc1)c1ccccc1)c1ccccc1 | 0.24 | 0 | 16 | 46.6 | 18 | – | – | – | – | – |
| C/C(=C(/C(=O)c1ccc(O)cc1)c1ccccc1)c1ccccc1 | 3.6 | 83 | 21 | 44.7 | 46.4 | – | – | – | – | – |
| O=C(c1ccccc1)c1c(-c2ccc(O)cc2)oc2cc(O)ccc12 | 0.72 | – | – | – | – | 0 | 35 | 26.6 | 43.2 | – |
| COc1ccc2c(-c3ccc(O)cc3)c(-c3ccccc3)oc2c1 | 0.01 | – | – | – | – | – | – | – | – | – |
| COc1ccc(-c2c(-c3ccccc3)oc3cc(O)ccc23)cc1 | 0.01 | – | – | – | – | – | – | – | – | – |
| Oc1ccc(-c2oc3cc(O)ccc3c2-c2ccc(O)cc2)cc1 | 7.8 | – | – | – | – | 30 | 22 | 21.2 | 39.6 | – |
| O=C(/C(=C/c1ccccc1)c1ccccc1)c1ccc(O)cc1 | 1.8 | 68 | 0 | 78.1 | 49.4 | – | – | – | – | – |
| C/C(=C(/C(=O)c1ccc(OCCN2CCCC2)cc1)c1ccccc1)c1ccccc1 | 0.008 | 38 | 26 | 43.1 | 30.6 | – | – | – | – | – |
| Oc1ccc(-c2c(-c3ccccc3)coc2-c2ccccc2)cc1 | 4.5 | 0 | 0 | 42.8 | 16.7 | – | – | – | – | – |

— ChEMBL document CHEMBL1124544, “Structure-activity relationship of antiestrogens: a study using triarylbutenone, benzofuran, and triarylfuran analogues as models for triarylethylenes and triarylpropenones” (1989)
